The record followed here is PubChem BioAssay AID504789 (Broad Institute, 2011).

Results filed as inconclusive are left out. Activity calls are given as the source filed them.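 How the source made its calls: active means compound whose fitted half-maximal dose lies within ten times its top tested dose in every test run, killing cells; inconclusive means test runs disagree, or a run gives an unclear call; inactive means every test run inactive.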

In experiment [1] the test system is HMLE_sh_eGFP viability, CellTiter-Glo luminescence, 72 h. Briefly: HMLE_sh_eGFP viability loss – cell-based, luminescence, dry powder, set 7, counter-screen for breast cancer stem cell project, dose response (AID 504789). In outline:
(§1)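 Assay system: HMLE_sh_eGFP control cell line (HMLE cells with shRNA against eGFP); Input: 2000 cells per well; Timing: compound exposure approximately 70–74 h at 37 °C; Technique: ATP luminescence with CellTiter-Glo diluted 1:3 in PBS; Control set: DMSO neutral control and 160 µM puromycin positive control, every plate.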

Assay in experiment [2]: as above
The conditions noted are these: HMLE_sh_eGFP viability, CellTiter-Glo luminescence, 72 h; at 19.5 µM (top of the series). In outline: as §1

For `Cc1csc(NC(=O)c2cccc(COc3cccc(F)c3)c2)n1`, the AC50 in experiment [1] is 2.2 µM.

As for `CCc1ccc(/C=C/C(=O)NC2=NCCS2)cn1`, the activity change, negative = cytotoxicity in experiment [2] was -2.79% (inactive).

For `Cc1csc(NC(=O)c2cccc(COc3cccc(Cl)c3)c2)n1`, the AC50 in experiment [1] was 3.87 µM.

On to `COc1cc(C(C)C)ccc1/C=C/C(=O)NC1=NCCS1`, for which the activity change, negative = cytotoxicity in experiment [2] was 10.3% (inactive).

Turning to `O=C(COc1ccc(Cl)cc1Cl)n1ccc(-c2ccc[nH]2)n1`, in experiment [2], the activity change, negative = cytotoxicity is 27.2% (inactive).

For the molecule `O=C(COc1ccc(Cl)cc1Cl)N/N=C/c1ccccc1`, in experiment [2], the activity change, negative = cytotoxicity is 11.1% (inactive).

On to `Cc1csc(NC(=O)c2ccc(COc3ncccc3F)o2)n1`, for which the activity change, negative = cytotoxicity in experiment [2] is -4.8% (inactive).

`CN(C)C(=N)N=C(N)N`: the activity change, negative = cytotoxicity in experiment [2] was 15.9% (inactive).

Take `N#Cc1cccc(/C=C/C(=O)NC2=NCCS2)c1`: in experiment [2], the activity change, negative = cytotoxicity was -7.41% (inactive).

Consider `O=C(COc1ccc(Cl)cc1Cl)Nc1nccs1`, for which the activity change, negative = cytotoxicity in experiment [2] was 0.602% (inactive).

For `CC(C)c1ccc(/C=C/C(=O)N2CC(F)(F)C2)cc1`, the activity change, negative = cytotoxicity in experiment [2] is 11.1% (inactive).

As for `O=C(c1ccc(COc2ccccc2)o1)n1ccc(-c2ccc[nH]2)n1`, in experiment [2], the activity change, negative = cytotoxicity was 10.5% (inactive).

Turning to `Cc1cccc(/C=C/C(=O)NC2=NCCS2)c1`, the activity change, negative = cytotoxicity in experiment [2] is 23.8% (inactive).

As for `O=C(O)COc1ccc(Cl)cc1Cl`, the activity change, negative = cytotoxicity in experiment [2] is -6.56% (inactive).

For `O=C(COc1ccc(Cl)cc1Cl)NC1=NCCS1`, the activity change, negative = cytotoxicity in experiment [2] was -6.79% (inactive).

Regarding `Cc1cccc(OCc2cccc(C(=O)Nc3nc(C)cs3)c2)c1`, in experiment [1], the AC50 was 11.9 µM.

As for `COc1cccc2c1C(=O)c1c(O)c3c(c(O)c1C2=O)C[C@@](O)(C(=O)CO)C[C@@H]3OC1C[C@H](N)[C@H](O)[C@H](C)O1` (some centres not stated), the AC50 in experiment [1] was 0.068 µM.

On to `CC(C)c1ccc(/C=C\C(=O)NC2=NCCS2)cc1`, for which, in experiment [2], the activity change, negative = cytotoxicity was -12.1% (inactive).

With `O=C(c1ccc(COc2ccccc2)o1)N1CC(F)(F)C1`, in experiment [2], the activity change, negative = cytotoxicity was 13.3% (inactive).

With `Cc1csc(NC(=O)c2ccc(COc3cccc(OC(F)(F)F)c3)o2)n1`, in experiment [1], the AC50 was 3.01 µM.

Take `Cc1cccc(NCc2ccc(C(=O)Nc3nc(C)cs3)o2)n1`: the AC50 in experiment [1] was 21.9 µM.

Turning to `Cc1cccc(NCc2cccc(C(=O)Nc3nc(C)cs3)c2)n1`, the AC50 in experiment [1] is 25 µM.

As to `Cc1csc(NC(=O)c2ccc(CNc3ncccc3F)o2)n1`, the activity change, negative = cytotoxicity in experiment [2] was 3.58% (inactive).

In the case of `O=C(COc1c(Cl)cc(Cl)cc1Cl)N/N=C/c1ccc[nH]1`, the activity change, negative = cytotoxicity in experiment [2] is 17.5% (inactive).

With `Cc1csc(NC(=O)c2cccc(COc3ccccc3F)c2)n1`, in experiment [1], the AC50 is 12.4 µM.

With `CC(C)c1ccc(/C=C/C(=O)n2ccc(-c3ccc[nH]3)n2)cc1`, the AC50 in experiment [1] is 10.7 µM.

For the molecule `Cc1csc(NC(=O)c2ccc(COc3cccnc3)o2)n1`, the activity change, negative = cytotoxicity in experiment [2] was 17.4% (inactive).

For `Cc1csc(NC(=O)c2cccc(CNc3ccccn3)c2)n1`, in experiment [2], the activity change, negative = cytotoxicity was -7.38% (inactive).

`N#Cc1ccccc1/C=C/C(=O)NC1=NCCS1`: the activity change, negative = cytotoxicity in experiment [2] is 5.88% (inactive).

As for `Cc1ccnc(NCc2ccc(C(=O)Nc3nc(C)cs3)o2)c1`, in experiment [2], the activity change, negative = cytotoxicity is -1.56% (inactive).

For the molecule `COc1cc(OC(C)C)ccc1/C=C/C(=O)NC1=NCCS1`, in experiment [2], the activity change, negative = cytotoxicity was 25% (inactive).

On to `CC(C)c1ccc(C#CC(=O)NC2=NCCS2)cc1`, for which, in experiment [2], the activity change, negative = cytotoxicity was 6.05% (inactive).

By AC50 is commonly meant the concentration giving half of the maximal activity seen.
